Screens as filed in PubChem BioAssay.
Compounds with a hit are over-represented: about 2.5% of the library has one in this group of screens.
MC4R barr agon = MC4R agonists recruiting beta-arrestin, primary screen, cell-based, luminescence, agonist arm of biased-ligand search | actives 0.98% (n = 360,000) | U2OS MC4R beta-arrestin complementation; percent of melanotan II response, DMSO zero | activation, % at 8.9 µM | Melanocortin receptor 4 (Homo sapiens), P32245;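 active means activation above a per-plate cutoff, the mean activation of sample wells on that plate plus 3 SD, cut at about 8% in these data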
Rev-erbA mod = modulators of Rev-erb alpha DNA binding, primary screen, biochemical, FITC-DNA, fluorescence polarization, uHTS | actives 0.79% (n = 370,000) | AID 1259318, 2017 | Rev-erbα–FITC-DNA binding, 90 min | activity, % at 10 µM | Nuclear receptor subfamily 1 group D member 1 (Homo sapiens), P20393;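 active means activity above about 14%, limit read from the data; passing the limit was not always enough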
Target sequence (P20393 whole entry, looked up): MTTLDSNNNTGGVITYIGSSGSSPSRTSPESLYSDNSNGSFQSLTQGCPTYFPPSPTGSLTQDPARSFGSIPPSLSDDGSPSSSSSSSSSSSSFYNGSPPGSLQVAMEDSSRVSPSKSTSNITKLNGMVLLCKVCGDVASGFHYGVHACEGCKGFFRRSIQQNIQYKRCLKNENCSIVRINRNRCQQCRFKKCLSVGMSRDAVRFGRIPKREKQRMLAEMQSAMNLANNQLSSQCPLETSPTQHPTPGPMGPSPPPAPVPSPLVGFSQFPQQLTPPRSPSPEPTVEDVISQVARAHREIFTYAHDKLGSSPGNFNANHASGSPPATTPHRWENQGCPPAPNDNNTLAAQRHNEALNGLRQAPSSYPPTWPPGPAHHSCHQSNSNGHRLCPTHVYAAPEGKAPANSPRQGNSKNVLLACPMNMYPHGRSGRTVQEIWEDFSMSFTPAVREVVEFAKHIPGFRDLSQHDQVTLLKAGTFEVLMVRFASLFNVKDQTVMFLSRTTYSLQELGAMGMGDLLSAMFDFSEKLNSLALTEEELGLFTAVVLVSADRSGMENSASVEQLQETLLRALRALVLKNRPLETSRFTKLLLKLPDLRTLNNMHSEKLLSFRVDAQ
NTR1 agonist = agonists of human NTR1, primary screen, imaging, U2OS cells, beta-arrestin-GFP, high content; Neurotensin receptor type 1 (Homo sapiens), P30989; NTR1-U2OS beta-arrestin-GFP spot imaging, agonist mode; activation, % at 20 µM; actives 0.17% (n = 330,000); AID 493036, 2011;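 active means activation at or above 40% of the spot to cytoplasm intensity ratio, with at least 20 cells analyzed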
MC4R antagonist = MC4R antagonists of cAMP signaling, primary screen, cell-based, TR-FRET, antagonist arm of biased-ligand search; inhibition, % at 6.5 µM; AID 540295, 2011; MC4R-expressing cells, MTII-stimulated cAMP, LANCE TR-FRET; Melanocortin receptor 4 (Homo sapiens), P32245; actives 0.48% (n = 360,000);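 active means inhibition above its plate's cutoff, the mean of tested wells on that plate plus 3 SD, cut at about 29% in these data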
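Test system: U2OS cells stably expressing human melanocortin 4 receptor (MC4R); also added: Melanotan II challenge; compound: 6.5 µM single dose; timing: 30-min compound preincubation, 1-h Melanotan II challenge, 1-h detection, room temperature; signal: Eu-cAMP/anti-cAMP TR-FRET, emission 671 nm; repeats: one well per compound, no replicates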
PG9 binder = binders of HIV-1 gp120 antibody PG9, primary screen, biochemical, TR-FRET. TR-FRET gp120-PG9 antibody binding. inhibition, % at 6.7 µM. actives 0.43% (n = 360,000); in the data active means inhibition above about 8.5%
NR1D1 mod conf = modulators of Rev-erb alpha DNA binding, confirmation, biochemical, FITC-DNA, fluorescence polarization, single point; shares compounds with Rev-erbA mod; 90 min; activation, % at 25 µM; actives 61% (n = 3,000);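 active means activation at or above a set limit, or at least 3 SD above the negative control mean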
RORg counter = modulation of RORgamma DNA binding, dose response, counter-screen for Rev-erb alpha modulator project, biochemical, fluorescence polarization, FITC-DNA; shares compounds with Rev-erbA mod; purified RORgamma protein-FITC-DNA binding; IC50, µM; actives 8% (n = 910);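 active means Compounds whose fitted half-maximal concentration for disrupting protein-DNA binding is below 10 micromolar; the record names Rev-erb in its text, so the target is in doubt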
Large screens that a line does not name were inactive (follow-up assays come after a bar, where shown).

Clc1ccc(N=c2ssnc2Cl)cc1	none
COc1cccc(CNC(=S)OC2CCC23CCC(c2ccccc2)CC3)c1 (stereo not drawn)	none (no result: MC4R barr agon, NTR1 agonist, MC4R antagonist, PG9 binder)
CC(=O)c1ccc(NC(=O)c2ccccc2Sc2ncnc3sc(C)c(C)c23)cc1	none
CCOC(=O)CSc1nc2cc(OC)ccc2cc1C#N	Rev-erbA mod 29.5 | NR1D1 mod conf 30.5
Cc1cc(N(C)C)cc(C)c1N=Nc1cc[n+]([O-])cc1	Rev-erbA mod 26.7 (no result: NTR1 agonist) | NR1D1 mod conf 24.5
Cc1cc(C(F)(F)F)c2c(N)c(C(=O)Nc3cc(C)on3)sc2n1	Rev-erbA mod 86.2 | NR1D1 mod conf 60.0 | RORg counter inactive
N#Cc1cccc(-c2ccccc2C(=O)NC2CCCCN(Cc3ccc(Cl)cc3)C2=O)c1 (stereo not drawn)	none (no result: MC4R barr agon, NTR1 agonist, MC4R antagonist, PG9 binder)
CCOC(=O)C(C)Sc1cc(CS(=O)(=O)c2ccccc2)nc(-c2ccccc2)n1 (stereo not drawn)	Rev-erbA mod 29.4 | NR1D1 mod conf 36.1 | RORg counter inactive
Nc1ccc(O)c2c1C(=O)c1ccccc1C2=O	none
CC1CN(C(=O)N2c3ccccc3Sc3ccccc32)C(C)CC1=O (stereo not drawn)	Rev-erbA mod 44 | NR1D1 mod conf 60
CN1C(=O)c2cc(NS(=O)(=O)c3ccc(F)cc3)ccc2OC[C@H]2O[C@@H](CC(=O)NCC(F)(F)F)CC[C@@H]21	Rev-erbA mod 130.4 (no result: MC4R barr agon, NTR1 agonist, MC4R antagonist, PG9 binder) | NR1D1 mod conf 79.5 | RORg counter 7.22
N#Cc1cc2cc3c(cc2nc1SCC(=O)N1CCOCC1)OCO3	Rev-erbA mod 36.7 | NR1D1 mod conf inactive
C[n+]1ccc(/C=C/c2c[nH]c3ccc(F)cc23)cc1	Rev-erbA mod 124.9 | NR1D1 mod conf 90.2 | RORg counter inactive
COC(=O)c1ccc(C(=O)OC)c(NC(=O)N2c3ccccc3Sc3ccccc32)c1	Rev-erbA mod 26 | NR1D1 mod conf 47 | RORg counter inactive
CCOc1nc(-c2ccccc2)ccc1-c1noc(-c2ccncc2)n1	Rev-erbA mod 29.3 | NR1D1 mod conf 23.7
O=C(CSc1nnc2ccc(-c3ccc(F)cc3)nn12)NCC1CCCO1 (stereo not drawn)	none
COc1cc(/C=C2/SC(=S)N(CC(=O)O)C2=O)ccc1OC(=O)c1ccco1	Rev-erbA mod 25.0 | NR1D1 mod conf inactive
CCc1nnc2sc(-c3ccc(NC(=O)c4ccc5c(c4)OCCO5)cc3)nn12	Rev-erbA mod 92.1 | NR1D1 mod conf 57.5
COC(=O)c1ccccc1NC(=O)N1c2ccccc2Sc2ccccc21	none
C[C@H](O)[C@@H]1CN2CCc3c([nH]c4c(-c5ccccc5)cccc34)[C@@H]2C[C@@H]1N(C)C(=S)Nc1ccc(C#N)cc1	none (no result: MC4R barr agon, NTR1 agonist, MC4R antagonist, PG9 binder)
CCOC(=O)Cc1csc(NC(=O)c2cccc([N+](=O)[O-])c2)n1	none
Cc1nn2c3c(cnc2c1-c1ccccc1)C(=O)CC(c1ccccc1)C3 (stereo not drawn)	Rev-erbA mod 38.6 | NR1D1 mod conf 19.5
CC(=O)N1CCN(c2cc(N3CCCC3)c(F)cc2[N+](=O)[O-])CC1	none
CCOC(=O)c1c(NC2=NS(=O)(=O)c3ccccc32)sc2c1CCC(C)C2 (stereo not drawn)	Rev-erbA mod 41.4 | NR1D1 mod conf inactive
NS(=O)(=O)c1ccc(CNC(=O)c2cc(-c3cccnc3)nc3ccc(Br)cc23)cc1	Rev-erbA mod 42.8 | NR1D1 mod conf 31.2 | RORg counter 1.26
CCCCCCn1cnc2c(c1=O)c1nc3ccccc3nc1n2Cc1cccs1	Rev-erbA mod 31 | NR1D1 mod conf inactive
O=C([C@@H]1C[C@H]1c1ccccc1)N1CCC(Oc2cccnc2)CC1	none (no result: MC4R barr agon, NTR1 agonist, MC4R antagonist, PG9 binder)
Cc1cc(C(=O)Nc2ccc(N3CCOCC3)c3nonc23)ccc1[N+](=O)[O-]	none
CC(C)CC[n+]1ccccc1/C=C/c1ccc(N(C)C)cc1	Rev-erbA mod 31.6 | NR1D1 mod conf 30.1 | RORg counter inactive
Cc1nn2c(N)c(-c3ccccc3)cnc2c1-c1ccccc1	Rev-erbA mod 18.5 | NR1D1 mod conf inactive
OC1CCN(c2cc(-c3ccccc3)nc3cc(-c4ccc(F)cc4)nn23)CC1	none
CC(C)(C)C1CCc2onc(C(=O)NC3CCCC3)c2C1 (stereo not drawn)	none
N#C/C(C(=O)NCc1ccccc1)=C1/N=C(NC(=O)c2ccco2)c2ccccc21	none
CCCN=C(C)c1c(-c2ccccc2)[nH]n(-c2nc3ccccc3s2)c1=O	Rev-erbA mod 58 | NR1D1 mod conf 40 | RORg counter 8.5
Cc1sc2c(c1C)c(=O)n(-c1ccc(Cl)cc1)c(=O)n2Cc1cc(=O)n2ccccc2n1	Rev-erbA mod 37 | NR1D1 mod conf 27
COc1ccccc1N=Nc1nc(-c2ccccc2)c(-c2ccccc2)[nH]1	Rev-erbA mod 35.0 (no result: NTR1 agonist) | NR1D1 mod conf 41.5 | RORg counter 1.13
COC(=O)c1cc(NC(=O)c2ccc(C)cc2)c(=O)oc1C	none
CCCCNC(=O)NS(=O)(=O)c1ccc(NC(=O)CSc2nnc(-c3cccs3)n2-c2ccc(OC)cc2)cc1	none (no result: MC4R barr agon, NTR1 agonist, MC4R antagonist, PG9 binder)
CCN(CC)c1ccc2c(c1)OC(N)=C(C#N)C2c1cccnc1 (stereo not drawn)	Rev-erbA mod 53.0 | NR1D1 mod conf 48.1
COC(=O)[C@H](CC(C)C)N1Cc2nnn(Cc3ccc(C)cc3)c2-c2cc(F)ccc2S1(=O)=O	none (no result: MC4R barr agon, NTR1 agonist, MC4R antagonist, PG9 binder)
S=C(Nc1cccc(Cl)c1)N1CCN(c2ccccn2)CC1	none
COC(CNC(=O)c1ccc2c(=O)n(Cc3ccc(Cl)cc3)c(=S)[nH]c2c1)OC	Rev-erbA mod 29 | NR1D1 mod conf inactive
COc1ccc(NC(=O)c2sc3ncnc(N4CCN(c5ccccn5)CC4)c3c2C)cc1Cl	Rev-erbA mod 28.3 | NR1D1 mod conf 20.3
OC(COC(c1ccc(F)cc1)c1ccc(F)cc1)CN1CCCC(C(F)(F)F)C1 (stereo not drawn)	none
O=S(=O)(c1ccccc1)c1nc(-c2ccccc2)oc1N1CCCC1	Rev-erbA mod 16 | NR1D1 mod conf inactive
CCn1c(SCC(=O)c2c[nH]c3ccccc23)nnc1-c1cccs1	Rev-erbA mod 102 | NR1D1 mod conf 112 | RORg counter inactive
COc1ccc(N=Nc2nc(-c3ccccc3)c(-c3ccccc3)[nH]2)cc1	none
